Measured values from ChEMBL document CHEMBL1123436, “Comparative toxicities and analgesic activities of three monomethylated analogues of acetaminophen” (J Med Chem, 1986).

Key:
Mus musculus [1] = species: Mus musculus; test: Analgesic activity determined in mice using the Bradykinin-induced Writhing test; assay type: functional
In short: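 Male CD1 mice (15–20 g), test drug given orally 15 min before bradykinin ip (4 μg in 0.2 mL sterile water), then a second bradykinin injection (0.2 μg/0.1 mL) 15 min later. Writhing was scored over the next 10 min, with control groups of 10 mice. ED50 was derived by log-probit analysis from at least five doses, with 95% limits.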

Mus musculus [2] = test: (§1) Hepatotoxicity in Swiss-Webster Mice Caused by compound at 750 mg/kg (i.p.) dose; assay type: functional; conditions: route intraperitoneal
In short: (§2)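 Male Swiss-Webster mice (20 g), groups of 10, were given a single ip dose of drug in saline with no pretreatment. Survivors were decapitated at 24 h and counted. Plasma ALT was measured, and liver sections (formalin-fixed, paraffin, H&E) were scored for necrosis severity in survivors. Values are means ± SE.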

Mus musculus [3] = test: as §1; assay type: functional, organism-based; parameters: dose 750 mg/kg; in short: as §2
[4] = (§3) Hepatotoxicity in Swiss-Webster Mice Caused by compound at 1000 mg/kg (i.p.) (phenobarbital pretreated animals)dose; assay type: functional, Mus musculus; conditions: route intraperitoneal
In short: (§4)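 Male Swiss-Webster mice (20 g), groups of 10. Sodium phenobarbital (80 mg/kg ip) was given 72, 60, 48 and 24 h before drug, then drug ip in saline. At 24 h: survivors counted, plasma ALT measured, and H&E liver sections scored for necrosis in survivors. Values are means ± SE.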

[5] = Hepatotoxicity in Swiss-Webster Mice Caused by compound at 1000 mg/kg (i.p.) (phenobarbital pretreated animals)dose; 5/10; assay type: functional, Mus musculus; conditions: route intraperitoneal; in short: as §4
Mus musculus [6] = test: Hepatotoxicity in Swiss-Webster Mice Caused by compound at 1000 mg/kg (i.p.) (cobaltous chloride pretreated animals)dose; assay type: functional, organism-based; parameters: dose 1000 mg/kg
In short: (§5)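 Male Swiss-Webster mice (20 g), groups of 10. Cobaltous chloride (30 mg/kg ip) was given 48, 36, 24 and 12 h before drug, then drug ip in saline. At 24 h: survivors counted, plasma ALT measured, and H&E liver sections scored for necrosis in survivors. Values are means ± SE.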

Mus musculus [7] = test: (§6) Hepatotoxicity in Swiss-Webster Mice Caused by compound at 1000 mg/kg (i.p.) dose; assay type: functional; conditions: route intraperitoneal; in short: as §2
Mus musculus [8] = test: as §6; assay type: functional, organism-based; parameters: dose 1000 mg/kg; in short: as §2
Mus musculus [9] = test: Hepatotoxicity in Swiss-Webster Mice Caused by compound at 1000 mg/kg (i.p.) dose; 8/10; assay type: functional; conditions: route intraperitoneal; in short: as §2
Mus musculus [10] = test: Hepatotoxicity in Swiss-Webster Mice Caused by compound at 750 mg/kg (i.p.) dose; 10/10; assay type: functional; conditions: route intraperitoneal; in short: as §2
Mus musculus [11] = test: as §3; assay type: functional, organism-based; parameters: dose 1000 mg/kg; in short: as §4
Mus musculus [12] = test: (§7) Hepatotoxicity in Swiss-Webster Mice Caused by compound at 1000 mg/kg (i.p.) (pipernonyl butoxide pretreated animals)dose; assay type: functional, organism-based; parameters: dose 1000 mg/kg
In short: (§8)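 Male Swiss-Webster mice (20 g), groups of 10. Piperonyl butoxide (neat, single 1360 mg/kg ip dose) was given 30 min before drug, then drug ip in saline. At 24 h: survivors counted, plasma ALT measured, and H&E liver sections scored for necrosis in survivors. Values are means ± SE.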

Mus musculus [13] = test: Hepatotoxicity in Swiss-Webster Mice Caused by compound at 1000 mg/kg (i.p.) (pipernonyl butoxide pretreated animals)dose; 10/10; assay type: functional; conditions: route intraperitoneal; in short: as §8
[14] = Hepatotoxicity in Swiss-Webster Mice Caused by compound at 1000 mg/kg (i.p.) (cobaltous chloride pretreated animals)dose; 9/10; assay type: functional, Mus musculus; conditions: route intraperitoneal; in short: as §5
Mus musculus [15] = test: as §7; assay type: functional; conditions: route intraperitoneal; in short: as §8

CC(=O)Nc1ccc(O)cc1C
ED50 (Mus musculus [1]): 177 mg/kg
Hepatic necrosis in survivors (Mus musculus [2]): 0.8
Plasma ALT at 24 h (Mus musculus [3]): 690 mU ml-1
Hepatic necrosis in survivors [4]: 3.4
Survivors at 24 h [5]: 5
Plasma ALT at 24 h (Mus musculus [6]): 40 mU ml-1
Hepatic necrosis in survivors (Mus musculus [7]): 1.75
Plasma ALT at 24 h (Mus musculus [8]): 2110 mU ml-1
Survivors at 24 h (Mus musculus [9]): 8
Survivors at 24 h (Mus musculus [10]): 10
Plasma ALT at 24 h (Mus musculus [11]): 3920 mU ml-1
Plasma ALT at 24 h (Mus musculus [12]): 75 mU ml-1
Survivors at 24 h (Mus musculus [13]): 10
Survivors at 24 h [14]: 9
Hepatic necrosis in survivors (Mus musculus [15]): 0
